Values after ≈ are worked out from the molar mass of the structure shown. Active and inactive are the calls of the source. The calls are words filed in the database; no cut-off is given here.
Columns and labels:
[1] = Half life in rat microsomes; format: ADME, Microsome
Method in brief: (§1)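 Stability in human or rat liver microsomes; half-life (T1/2, min) of compound turnover reported.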

[2] = Half life in human microsomes; format: ADME, Microsome; method in brief: as §1
[3] = target: T1, Corticotropin-releasing factor receptor 1 (Homo sapiens, UniProt P34998); assay: Displacement of [125I]-sauvagine from human CRF-1 receptor expressed in human IMR-32 cells after 2 hrs by scintillation counting; format: cell-based
T1 sequence (P34998 whole entry): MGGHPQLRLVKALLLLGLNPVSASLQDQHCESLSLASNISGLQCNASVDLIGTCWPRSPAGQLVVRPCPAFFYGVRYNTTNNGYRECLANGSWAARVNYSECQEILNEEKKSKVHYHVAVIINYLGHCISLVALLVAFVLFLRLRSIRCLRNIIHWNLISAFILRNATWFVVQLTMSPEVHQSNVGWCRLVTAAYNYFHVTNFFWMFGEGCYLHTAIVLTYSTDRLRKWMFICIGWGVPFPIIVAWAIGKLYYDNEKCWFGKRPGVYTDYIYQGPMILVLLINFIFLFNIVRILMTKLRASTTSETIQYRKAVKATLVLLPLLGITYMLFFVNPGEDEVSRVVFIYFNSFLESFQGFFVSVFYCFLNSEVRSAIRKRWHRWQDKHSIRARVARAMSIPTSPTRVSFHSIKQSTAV
Method in brief: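 Competition binding against 125I-sauvagine on membrane preparations from IMR-32 human neuroblastoma cells, which express CRF-1 endogenously. Modified from a published method.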

[4] = target: T1, Corticotropin-releasing factor receptor 1; assay: Antagonist activity at human CRF-1 receptor; format: functional
[5] = tested on: Rattus norvegicus; assay: Ex vivo CRF-1 receptor occupancy in po dosed rat cortical homogenate assessed as inhibition of [I125]-sauvagine binding pretreated for 3 hrs; format: functional, organism-based
Method in brief: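 Rats dosed orally at 1, 3 and 10 mg/kg; cortex taken at 3 h for ex vivo binding. Specific [125I]-sauvagine binding compared with vehicle-treated rats to give ex vivo ID50.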

[6] = tested on: Rattus norvegicus; assay: Decrease in restrained-stress induced ATCH release in plasma of Sprague-Dawley rat at 3 mg/kg, po pretreated with compound for 1 hr by radioimmunoassay; format: functional, organism-based; set-up: dose 3 mg/kg
Method in brief: (§2)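 Rats were dosed orally 1 h before a 10 min period of physical restraint, across a 1–30 mg/kg range. The read-out was plasma ACTH, compared against vehicle-treated stressed and unstressed rats.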

[7] = tested on: Rattus norvegicus; assay: Decrease in restrained-stress induced ATCH release in plasma of Sprague-Dawley rat at 10 mg/kg, po pretreated with compound for 1 hr by radioimmunoassay; format: functional, organism-based; set-up: dose 10 mg/kg; method in brief: as §2
[8] = tested on: Rattus norvegicus; assay: Antihyperlocomotion activity in Wistar rat assessed as decrease in CRF-induced hyperlocomotion at 3 mg/kg, po administered 1 hr before CRF challenge measured after 1 hr; format: functional, organism-based; set-up: dose 3 mg/kg
Method in brief: (§3)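 Oral dosing in rats 1 h before an ICV CRF challenge of 0.3 μg, across a 1–30 mg/kg range. The read-out was locomotor movement time, compared against TPGS-vehicle rats given CRF and rats given vehicle without CRF.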

[9] = tested on: Rattus norvegicus; assay: Antihyperlocomotion activity in Wistar rat assessed as decrease in CRF-induced hyperlocomotion at 10 mg/kg, po administered 1 hr before CRF challenge measured after 1 hr; format: functional, organism-based; set-up: dose 10 mg/kg; method in brief: as §3
[10] = target: Corticotropin-releasing factor receptor 1 (Rattus norvegicus, UniProt P35353); assay: Displacement of [125I]-sauvagine from rat CRF-1 receptor expressed in rat cortical membrane after 2 hrs by scintillation counting; format: cell membranes
Method in brief: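 Displacement of [125I]-sauvagine binding from rat cortical membrane homogenate with increasing compound concentrations; Ki derived.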

Corticotropin-releasing factor receptor 1 (Rattus norvegicus, UniProt P35353), sequence (P35353 whole entry): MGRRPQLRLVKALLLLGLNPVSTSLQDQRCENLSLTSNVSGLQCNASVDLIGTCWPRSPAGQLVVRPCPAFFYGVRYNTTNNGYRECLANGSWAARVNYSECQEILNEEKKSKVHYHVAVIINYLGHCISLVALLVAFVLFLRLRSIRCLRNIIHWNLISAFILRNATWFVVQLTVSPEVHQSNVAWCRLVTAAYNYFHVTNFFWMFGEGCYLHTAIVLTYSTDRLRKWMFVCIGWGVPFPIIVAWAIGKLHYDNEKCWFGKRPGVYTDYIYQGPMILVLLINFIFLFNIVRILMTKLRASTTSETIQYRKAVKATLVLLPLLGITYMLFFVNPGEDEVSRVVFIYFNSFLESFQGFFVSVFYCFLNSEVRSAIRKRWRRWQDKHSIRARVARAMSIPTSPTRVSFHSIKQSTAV

| SMILES | half-life [1] [min] | half-life [2] [min] | Ki [3] [nM] | other results |
| --- | --- | --- | --- | --- |
| CCc1nc(-c2ccc(Cl)cc2Cl)c(CC)nc1SC(C)CC (stereo not drawn) | 4.1 | 17 | 401 | – |
| CCc1nc(-c2ccc(Cl)cc2Cl)c(CC)nc1NC(C)CN(C)C (stereo not drawn) | < 1 | 7 | 489 | – |
| CCc1nc(-c2ccc(OC(C)C)cc2OC)c(CC)nc1NC(CC)CC | < 1 | 11 | 4.2 | – |
| CCc1nc(N(CC2CC2)CC2CC2)c(CC)nc1-c1ccc(Cl)cc1Cl | < 1 | 8 | 26 | – |
| CCC(CC)Nc1nc(C)c(-c2ccc(C(F)(F)F)cc2OC)nc1OC | 120 | 120 | 1.3 | – |
| CCc1nc(-c2ccc(OC(F)(F)F)cc2OC)c(CC)nc1NC(CC)CC | 2.5 | 13 | 7.2 | – |
| COCC(COC)Nc1nc(C)nc2c(-c3ccc(Cl)cc3Cl)c(C)nn12 | – | – | – | Ki [4]: 2 nM |
| CCc1nc(NC(CC)CC)c(OC)nc1-c1ccc(OC(F)F)cc1Cl | 47 | 120 | 1.4 | – |
| CCc1nc(NC(CC)CC)c(OC)nc1-c1ccc(OC)cc1C(F)(F)F | 120 | 120 | 2.2 | – |
| CCCN(CCC)c1c(C)ncc2c(-c3ccc(Cl)cc3Cl)cccc12 | – | – | – | Ki [4]: 103 nM |
| CCc1nc(-c2ccc(OC(F)F)cc2Cl)c(OC)nc1NC(CC)CC | 17 | 120 | 2.5 | – |
| CCc1nc(-c2ccc(Cl)cc2Cl)c(CC)nc1NC(C1CC1)C1CC1 | 2.5 | 11 | 3.7 | – |
| CCC(CC)Nc1nc(C)c(-c2ccc(Cl)cc2Cl)nc1C | 3.2 | 29 | 27 | – |
| CCc1nc(NC(CC)CC)c(I)nc1-c1ccc(Cl)cc1Cl | – | – | 12 | – |
| CCC(CC)Nc1nc(C)c(-c2ccc(Cl)cc2Cl)nc1OC | – | – | 4.3 | – |
| CCCN(CC1CC1)c1nc(CC)c(-c2ccc(Cl)cc2Cl)nc1CC | 4.2 | 12 | 19.2 | – |
| CCCC(CCC)N1CCn2nc(-c3ccc(Cl)cc3Cl)c3nc(C)cc1c32 | – | – | – | Ki [4]: 4 nM |
| CCc1nc(NC(CC)CC)c(OC)nc1-c1ccc(Cl)cc1Cl | – | 35 | 5.9 | – |
| CCc1nc(NC(CC)CC)c(C)nc1-c1ccc(Cl)cc1Cl | 11 | 27 | 54 | – |
| CCc1nc(NC(CC)CC)c(OC)nc1-c1ccc(C(F)(F)F)cc1OC | 23 | 73 | 4.4 | – |
| CCc1nc(-c2ccc(Cl)cc2Cl)c(OC)nc1NC(CC)CC | 11 | 42 | 8 | – |
| CCc1nc(-c2ccc(Cl)cc2Cl)c(CC)nc1CC(CC)CC | 2.5 | 13 | 68 | – |
| CCC(CC)Nc1nc(C)c(-c2ccc(OC(F)F)cc2Cl)nc1OC | 48 | 120 | 4.6 | – |
| CCc1cc(OC)ccc1-c1nc(OC)c(NC(CC)CC)nc1CC | 120 | 120 | 1.9 | – |
| CCc1nc(-c2ccc(Cl)cc2Cl)c(C)nc1NC(CC)CC | 4.2 | 18 | 8.6 | – |

| SMILES | half-life [1] [min] | half-life [2] [min] | Ki [3] [nM] | other results |
| --- | --- | --- | --- | --- |
| CCc1nc(-c2ccc(OC(F)(F)F)cc2OC)c(OC)nc1NC(CC)CC | 36 | 52 | 6.1 | – |
| CCc1nc(-c2ccc(C(F)(F)F)cc2OC)c(CC)nc1NC(CC)CC | – | 11 | 5.6 | – |
| CCOc1ccc(-c2nc(OC)c(NC(CC)CC)nc2C)c(Cl)c1 | 47 | 120 | 5.9 | – |
| CCc1nc(-c2ccc(OC)cc2C(F)(F)F)c(CC)nc1NC(CC)CC | 4.3 | 12 | 4.4 | – |
| CCc1nc(-c2cnc(C)cc2N(C)C)c(CC)nc1NC(CC)CC | < 1 | 7 | 7.6 | – |
| CCCN(CCN(C)C)c1nc(CC)c(-c2ccc(Cl)cc2Cl)nc1CC | < 1 | 5 | 1540 | – |
| CCc1nc(-c2ccc(Cl)cc2Cl)c(CC)nc1OC(CC)CC | 2.5 | 10 | 46 | – |
| CCC(CC)Nc1nc(OC)c(-c2ccc(Cl)cc2Cl)nc1C | 17 | 56 | 14.4 | – |
| CCc1nc(N(CCOC)CCOC)c(CC)nc1-c1ccc(Cl)cc1Cl | < 1 | 2 | 128 | – |
| CCc1nc(NC(CC)CC)cnc1-c1ccc(Cl)cc1Cl | – | 28 | 545 | – |
| CCc1nc(-c2ccc(Cl)cc2Cl)c(CC)nc1NC(COC)COC | 2.5 | 9 | 224 | – |
| CCOc1ccc(-c2nc(CC)c(NC(CC)CC)nc2CC)c(OC)c1 | – | – | 7.8 | – |
| CCc1nc(NC(CC)CC)c(F)nc1-c1ccc(Cl)cc1Cl | 21 | 73 | 167 | – |
| CCc1nc(-c2ccc(OC)nc2OC)c(CC)nc1NC(CC)CC | 2.5 | 9 | 11.6 | – |
| CCOc1nc(-c2ccc(Cl)cc2Cl)c(CC)nc1NC(CC)CC | 74 | 120 | 151 | – |
| CCCN(CCC)c1cc(C)nc2c(-c3cnc(N(C)C)cc3C)c(C)nn12 | – | – | – | IC50 [5]: 0.074 mg/L (≈ 0.194 µM); ED50 ([5]; po, read-out: ID50 (the source's name)): 7.2 mg/kg; Activity [6]: Active; Activity [7]: Active; Activity [8]: Active; Activity [9]: Active; Ki [10]: 3.8 nM |
| CCc1nc(-c2ccc(OC)cc2OC)c(CC)nc1NC(CC)CC | 2.5 | 8 | 7.3 | – |
| CCCCc1nc(-c2ccc(Cl)cc2Cl)c(CC)nc1NC(CC)CC | 4.2 | 22 | 3660 | – |
| CCc1nc(-c2ccc(OC)cc2Cl)c(OC)nc1NC(CC)CC | – | 120 | 1.1 | – |
| CCC(CC)Nc1nc(OC)c(-c2ccc(Cl)cc2Cl)nc1OC | 2.5 | 16 | 8.4 | – |
| CCc1nc(-c2ccc(OC)cc2O)c(CC)nc1NC(CC)CC | 5.9 | 18 | 1180 | – |
| CCc1nc(-c2cnc(OC)nc2OC)c(CC)nc1NC(CC)CC | < 1 | 7 | 17.2 | – |
| CCc1nc(NC(CC)CC)c(Cl)nc1-c1ccc(Cl)cc1Cl | < 1 | 10 | 71 | – |
| CCc1nc(-c2ccc(OC)cc2OC(F)(F)F)c(CC)nc1NC(CC)CC | 4.1 | 16 | 4.1 | – |
| CCc1nc(-c2ccc(C)cc2OC)c(CC)nc1NC(CC)CC | < 1 | 11 | 23.7 | – |

Source: ChEMBL document CHEMBL1806459, “Discovery of N-(1-ethylpropyl)-[3-methoxy-5-(2-methoxy-4-trifluoromethoxyphenyl)-6-methyl-pyrazin-2-yl]amine 59 (NGD 98-2): an orally active corticotropin releasing factor-1 (CRF-1) receptor antagonist” (J Med Chem, 2011)
